These results are taken from ChEMBL document CHEMBL2390886, “Guaifenesin derivatives promote neurite outgrowth and protect diabetic mice from neuropathy” (J Med Chem, 2013).

Active and inactive are the calls of the source. The calls are words filed in the database; no cut-off is given here.

In series [1] the test system is DRG neuron. Nature of the series: Neuroprotective activity in Sprague-Dawley rat DRG neurons assessed as enhancement of neurite outgrowth at 0.01 to 1 uM after 24 hrs by confocal microscopic analysis. It is filed as functional. The gist of the method: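 DRG from adult male Sprague-Dawley rats dissociated; neurons cultured in defined Hams medium. Test agent incubated 24 h, then DIC images captured by confocal microscopy. Total neurite length per neuron measured morphometrically with a Weibel grid as crosspoints per cell, relative to control neurons of the same preparation. Mean ± SEM of 6 replicate cultures; one-way ANOVA with Tukey's post hoc test.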

Series [2] has as its system DRG neuron. Nature of the series: Neuroprotective activity in Sprague-Dawley rat DRG neurons assessed as enhancement of neurite outgrowth up to 1 uM after 24 hrs by confocal microscopic analysis. The series is classed as functional. The gist of the method: (§1)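 Dissociated DRG neurons from adult male Sprague−Dawley rats cultured in defined medium with compound for 24 h. DIC images by confocal microscopy. Total neurite length per cell scored with Weibel-grid morphometry as intersects per cell, compared with control neurons of the same preparation. n = 6 replicate cultures; mean ± SEM; one-way ANOVA with Tukey's test.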

Series [3] can be described thus: Cmax in C57BL/6J mouse at 10 mg/kg, po by LC-MS/MS analysis. It is filed as ADME, organism-based. The arrangement: dose 10 mg/kg, route oral. Particulars: in vivo. The gist of the method:
(§2)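 Single oral dose […] given to control and STZ-diabetic mice; plasma analysed by LC−MS/MS. Samples vortexed 2 min, centrifuged, organic layer dried under N2 at room temperature and reconstituted in 0.2% TFA in MeOH/water 20:80. Standards 20–100 000 nM in water; internal standard response variable, not used for quantification.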

Series [4] deals with DRG neuron. Description: Neuroprotective activity in Sprague-Dawley rat DRG neurons assessed as sprouting of neurites at 1 uM after 24 hrs by confocal microscopic analysis. The series is classed as functional. The gist of the method: as §1
Series [5] in a line: Tmax in C57BL/6J mouse at 10 mg/kg, po by LC-MS/MS analysis. The series is classed as ADME, organism-based. Further details: dose 10 mg/kg, route oral. Particulars: in vivo. Summed up:
as §2

Series [6] concerns DRG neuron. Description: Neuroprotective activity in Sprague-Dawley rat DRG neurons assessed as enhancement of neurite outgrowth at >10 nM after 24 hrs by confocal microscopic analysis. It is filed as functional. The gist of the method: as §1
Series [7] relates to Mus musculus. Description: Neuroprotective activity in streptozotocin-induced C57BL/6J mouse diabetic neuropathy model assessed as prevention of motor neuron conduction velocity slowing at 10 to 100 mg/kg/day, po administered 6 days per week for 4 weeks. It is filed as functional, organism-based. Summed up:
(§3)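 Type 1 diabetes induced in fasted mice by ip STZ 90 mg/kg in sterile citrate buffer on 2 consecutive days, confirmed 4 days later and at study end by tail-prick blood glucose (reflectance meter). Compound or vehicle (water) by oral gavage 6 days/week from diabetes onset for 4 weeks. Body weight, glucose, and sciatic MNCV recorded. MNCV taken at 37 °C under isoflurane, stimulating at sciatic notch and Achilles tendon (5 V, 0.05 ms square wave), recording in ipsilateral paw interosseus muscles. n = 10−12/group; mean ± SEM; one-way ANOVA with Dunnett's test.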

A short description of series [8]: AUC (0 to t) in streptozotocin-induced C57BL/6J mouse diabetic neuropathy model at 10 mg/kg, po by LC-MS/MS analysis. It is filed as ADME, organism-based. As to conditions: in vivo. The arrangement: dose 10 mg/kg, route oral. Summed up: as §2
For series [9], the system named is Mus musculus. Description: Antidiabetic activity in streptozotocin-induced C57BL/6J mouse diabetic neuropathy model assessed as effect on hyperglycemia at 10 to 100 mg/kg/day, po administered 6 days per week for 4 weeks. It is filed as functional, organism-based. Summed up: as §3
For series [10], the system named is Mus musculus. Description: Antidiabetic activity in streptozotocin-induced C57BL/6J mouse diabetic neuropathy model assessed as effect on weight loss at 10 to 100 mg/kg/day, po administered 6 days per week for 4 weeks. It is filed as functional, organism-based. Summed up:
as §3

The nature of series [11]: AUC (0 to t) in C57BL/6J mouse at 10 mg/kg, po by LC-MS/MS analysis. Further details: dose 10 mg/kg, route oral. Particulars: plasma. It is filed as ADME, organism-based. Summed up:
as §2

Series [12] relates to Mus musculus. Description: Toxicity in C57BL/6J mouse assessed as change in body weight at 10 to 100 mg/kg/day, po administered 6 days per week for 4 weeks (reference value: 26.7 +/- 0.4 g). The series is classed as organism-based. The arrangement: route oral. As to conditions: in vivo.
The test system of series [13] is Mus musculus. Description: Toxicity in C57BL/6J mouse sciatic nerve assessed as motor neuron conduction velocity at 10 to 100 mg/kg/day, po administered 6 days per week for 4 weeks (reference value: 35.6 +/- 1.1 m/s). The arrangement: route oral. Particulars: in vivo. It is filed as organism-based.
Series [14] in a line: Cmax in streptozotocin-induced C57BL/6J mouse diabetic neuropathy model at 10 mg/kg, po by LC-MS/MS analysis. The series is classed as ADME, organism-based. The arrangement: dose 10 mg/kg, route oral. Particulars: in vivo. Summed up: as §2
A short description of series [15]: Tmax in streptozotocin-induced C57BL/6J mouse diabetic neuropathy model at 10 mg/kg, po by LC-MS/MS analysis. The arrangement: dose 10 mg/kg, route oral. The series is classed as ADME, organism-based. Particulars: in vivo. The gist of the method: as §2
The test system of series [16] is Mus musculus. Description: Toxicity in C57BL/6J mouse assessed as unusual behavior at 10 to 100 mg/kg/day, po administered 6 days per week for 4 weeks. As to conditions: in vivo. The arrangement: route oral. The series is classed as organism-based.
Series [17] in a line: Metabolic stability in human liver microsomes assessed as compound remaining at 2 uM after 1 hr by LC-MS/MS analysis. It is filed as ADME, Microsome. As to conditions: read-out: Stability. The gist of the method:
(§4)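 2 μM compound incubated with mouse or human liver microsomes plus excess NADPH at 37 °C in a shaking water bath for 0 and 60 min (n = 6). Quenched with 2 volumes acetonitrile, centrifuged, supernatant diluted 1:1 with water, analysed by LC−MS/MS as % remaining. Propranolol control.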

The nature of series [18]: Metabolic stability in mouse liver microsomes assessed as compound remaining at 2 uM after 1 hr by LC-MS/MS analysis. It is filed as ADME, Microsome. As to conditions: read-out: Stability. Summed up:
as §4

Series [19] in a line: Permeability of the compound after 5 hrs by PAMPA. As to conditions: read-out: permeability. The series is classed as ADME. Summed up: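 Precoated PAMPA plate warmed to room temperature. Donor: 25 μM compound in 5% DMSO/PBS; acceptor: 5% DMSO/PBS. Incubated 5 h at 25 °C in water bath. Donor and acceptor samples quantified by LC−MS/MS against calibration standards; mass retention also determined. Propranolol control.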

For series [20], the system named is Mus musculus. Nature of the series: Antidiabetic activity in streptozotocin-induced C57BL/6J mouse diabetic neuropathy model assessed as effect on hyperglycemia at 1 to 10 mg/kg/day, po administered 6 days per week for 4 weeks. It is filed as functional, organism-based. Summed up: as §3
For series [21], the system named is Mus musculus. Description: Neuroprotective activity in streptozotocin-induced C57BL/6J mouse diabetic neuropathy model assessed as prevention of motor neuron conduction velocity slowing at 1 to 10 mg/kg/day, po administered 6 days per week for 4 weeks. It is filed as functional, organism-based. Summed up: as §3
The test system of series [22] is Mus musculus. Description: Antidiabetic activity in streptozotocin-induced C57BL/6J mouse diabetic neuropathy model assessed as effect on weight loss at 1 to 10 mg/kg/day, po administered 6 days per week for 4 weeks. The series is classed as functional, organism-based. The gist of the method: as §3
The subject of series [23] is DRG neuron. Description: Neuroprotective activity in Sprague-Dawley rat DRG neurons assessed as enhancement of neurite outgrowth at 0.01 uM after 24 hrs by confocal microscopic analysis. The series is classed as functional. The gist of the method: as §1

Take `COc1ccccc1OC[C@@H](O)CF`: the result in series [1] was inactive.
As to `COc1ccccc1NCC(O)CO` (racemic), the outcome in series [2] was inactive.
Regarding `Cc1ccccc1OCC(O)CO` (racemic), the outcome in series [1] was Active.
As to `COc1ccccc1OCC(O)CO` (racemic) [GUAIFENESIN], the Cmax in [3] turned out to be 5.28 µM; in series [14] it was 5.27 µM. The result in series [4], in series [6] and in series [7] was Active. For the same compound, the Tmax in [5] and in series [15] was 4.98 min in each case. For the same compound, the AUC(0-t) in series [8] was 1.91 µM·h; in [11] it was 2.73 µM·h. Further, the outcome in series [9] and in series [10] was inactive. Besides, the figures for the Activity in [12], in [13] and in [16] were 27.1 g, 35.1 meter/s and “Non-toxic”, respectively.
As for `CCc1ccccc1OCC(O)CO` (stereo not given), the outcome in series [1] was inactive.
Take `COc1ccccc1OC[C@@H](O)CO`: the remaining at 1 h, 2 µM is 94.8% in [17] and 92.9% in series [18]. For the same compound, in series [19], the Papp at 5 h is 8.2 ×10⁻⁶ cm/s. For the same compound, in series [1], the result was inactive.
Consider `COc1ccccc1OC[C@H](O)CO`, for which the Cmax in series [3] turned out to be 0.44 µM; in series [14], 0.741 µM. The Tmax in series [5] and in series [15] was 10 min throughout. The result in series [20] and in series [22] was inactive. For the same compound, the result in [21] and in series [23] was Active. For the same compound, the AUC(0-t) in [8] was determined as 0.746 µM·h; in series [11], 0.737 µM·h. The remaining at 1 h, 2 µM was found to be 97.4% in [17] and 92.4% in series [18]. Besides, the Papp at 5 h in series [19] was found to be 6.3 ×10⁻⁶ cm/s.
